Reference: ChEMBL document CHEMBL1828552, “Synthesis and studies of novel 2-(4-cyano-3-trifluoromethylphenyl amino)-4-(quinoline-4-yloxy)-6-(piperazinyl/piperidinyl)-s-triazines as potential antimicrobial, antimycobacterial and anticancer agents” (2011)
In brackets after ≈: the same amount, converted by molar mass.

What was measured:
[1] = system: Salmonella typhi; assay: Antibacterial activity against 10^5 CFU/mL Salmonella typhi MTCC 733 after 24 hrs by agar streak dilution method; type: functional, Salmonella enterica subsp. enterica serovar Typhi; conditions: Salmonella enterica, MTCC 733, 24 h
[2] = system: Bacillus cereus; assay: Antibacterial activity against 10^5 CFU/mL Bacillus cereus MTCC 619 after 24 hrs by disc diffusion technique; type: functional
How it was run: (§1)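 Disc diffusion on Mueller–Hinton agar poured 5 mm deep. The surface was swabbed with a 10⁵ CFU/mL […] suspension. Filter-paper discs 6.25 mm in diameter were soaked in compound in DMSO and placed on the agar. Plates were incubated 24 h at 37 ± 1 °C, and the inhibition zone was measured in mm. A DMSO disc served as blank.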

[3] = system: Shigella flexneri; assay: Antibacterial activity against 10^5 CFU/mL Shigella flexneri MTCC 1457 after 24 hrs by agar streak dilution method; type: functional; conditions: MTCC 1457, 24 h
How it was run: (§2)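 Agar streak dilution. Stock 100 µg/mL in DMSO; graded amounts were mixed into molten nutrient agar and poured at 4–5 mm depth. Plates carried serial dilutions over […]. About 10⁵ CFU/mL of each bacterium was applied, and plates were incubated at 37 ± 1 °C for 24 h. MIC was read from the dilution series.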

[4] = system: Aspergillus clavatus; assay: Antifungal activity against 10^5 CFU/mL Aspergillus clavatus MTCC 1323 after 48 hrs by agar streak dilution method; type: functional; conditions: MTCC 1323, 48 h
How it was run: (§3)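 Agar streak dilution for fungi. Stock 100 µg/mL in DMSO; graded amounts were mixed into molten Sabouraud dextrose agar and poured at 4–5 mm depth. Serial dilutions ran over […]. About 10⁵ CFU/mL inoculum was applied, with incubation at 37 ± 1 °C for 48 h. MIC was read from the dilution series.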

[5] = system: Aspergillus niger; assay: Antifungal activity against 10^5 CFU/mL Aspergillus niger MTCC 282 after 48 hrs by agar streak dilution method; type: functional; conditions: MTCC 282, 48 h; how it was run: as §3
[6] = system: Staphylococcus aureus; assay: Antibacterial activity against 10^5 CFU/mL Staphylococcus aureus MTCC 96 after 24 hrs by disc diffusion technique; type: functional; how it was run: as §1
[7] = system: Aspergillus niger; assay: Antifungal activity against 10^5 CFU/mL Aspergillus niger MTCC 282 after 48 hrs by disc diffusion technique; type: functional
[8] = system: Escherichia coli; assay: Antibacterial activity against 10^5 CFU/mL Escherichia coli MTCC 739 after 24 hrs by agar streak dilution method; type: functional; conditions: MTCC 739, 24 h; how it was run: as §2
[9] = system: Klebsiella pneumoniae; assay: Antibacterial activity against 10^5 CFU/mL Klebsiella pneumoniae MTCC 109 after 24 hrs by disc diffusion technique; type: functional; how it was run: as §1
[10] = system: Candida albicans; assay: Antifungal activity against 10^5 CFU/mL Candida albicans MTCC 183 after 48 hrs by agar streak dilution method; type: functional; conditions: MTCC 183, 48 h; how it was run: as §3
[11] = system: Escherichia coli; assay: Antibacterial activity against 10^5 CFU/mL Escherichia coli MTCC 739 after 24 hrs by disc diffusion technique; type: functional; how it was run: as §1
[12] = system: Proteus vulgaris; assay: Antibacterial activity against 10^5 CFU/mL Proteus vulgaris MTCC 1771 after 24 hrs by agar streak dilution method; type: functional; conditions: MTCC 1771, 24 h; how it was run: as §2
[13] = system: Staphylococcus aureus; assay: Antibacterial activity against 10^5 CFU/mL Staphylococcus aureus MTCC 96 after 24 hrs by agar streak dilution method; type: functional; conditions: MTCC 96, 24 h; how it was run: as §2
[14] = system: DU-145; assay: Cytotoxicity against […] human DU145 cells after 48 hrs by SRB assay; type: functional; conditions: DU-145, 48 h
How it was run: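 SRB assay in DU-145 cells grown in RPMI 1640 with 10% FBS and 2 mM L-glutamine. Cells were plated and held 24 h before addition of four 10-fold concentrations. After 48 h, cells were TCA-fixed, stained with 0.4% SRB and read at 540 nm. GI50, TGI and LC50 were derived against time-zero and control wells; each value is the mean of three experiments.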

[15] = system: Candida albicans; assay: Antifungal activity against 10^5 CFU/mL Candida albicans MTCC 183 after 48 hrs by disc diffusion technique; type: functional
[16] = system: Aspergillus clavatus; assay: Antifungal activity against 10^5 CFU/mL Aspergillus clavatus MTCC 1323 after 48 hrs by disc diffusion technique; type: functional
[17] = system: Shigella flexneri; assay: Antibacterial activity against 10^5 CFU/mL Shigella flexneri MTCC 1457 after 24 hrs by disc diffusion technique; type: functional; how it was run: as §1
[18] = system: Aspergillus fumigatus; assay: Antifungal activity against 10^5 CFU/mL Aspergillus fumigatus MTCC 343 after 48 hrs by agar streak dilution method; type: functional; conditions: MTCC 343, 48 h; how it was run: as §3
[19] = system: Proteus vulgaris; assay: Antibacterial activity against 10^5 CFU/mL Proteus vulgaris MTCC 1771 after 24 hrs by disc diffusion technique; type: functional; how it was run: as §1
[20] = system: Salmonella typhi; assay: Antibacterial activity against 10^5 CFU/mL Salmonella typhi MTCC 733 after 24 hrs by disc diffusion technique; type: functional, Salmonella enterica subsp. enterica serovar Typhi
How it was run: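 Disc diffusion. Mueller-Hinton agar autoclaved 120 °C 30 min, poured 5 mm deep. Surface swabbed with 10⁵ CFU/mL suspension […]. 6.25 mm filter-paper discs soaked in compound in DMSO; DMSO-only disc as blank. Incubated 37 ± 1 °C, 24 h for bacteria or 48 h for fungi. Ciprofloxacin and ketoconazole discs as reference drugs. Inhibition zone measured in mm.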

[21] = system: Pseudomonas aeruginosa; assay: Antibacterial activity against 10^5 CFU/mL Pseudomonas aeruginosa MTCC 741 after 24 hrs by disc diffusion technique; type: functional; how it was run: as §1
[22] = system: Klebsiella pneumoniae; assay: Antibacterial activity against 10^5 CFU/mL Klebsiella pneumoniae MTCC 109 after 24 hrs by agar streak dilution method; type: functional; conditions: MTCC 109, 24 h; how it was run: as §2
[23] = system: Pseudomonas aeruginosa; assay: Antibacterial activity against 10^5 CFU/mL Pseudomonas aeruginosa MTCC 741 after 24 hrs by agar streak dilution method; type: functional; conditions: MTCC 741, 24 h; how it was run: as §2
[24] = system: Bacillus cereus; assay: Antibacterial activity against 10^5 CFU/mL Bacillus cereus MTCC 619 after 24 hrs by agar streak dilution method; type: functional; conditions: MTCC 619, 24 h; how it was run: as §2
[25] = system: Aspergillus fumigatus; assay: Antifungal activity against 10^5 CFU/mL Aspergillus fumigatus MTCC 343 after 48 hrs by disc diffusion technique; type: functional

Structure (SMILES) | MIC [1] | inhibition zone (IZ) [2] | MIC [3] | MIC [4] | MIC [5] | inhibition zone (IZ) [6] | inhibition zone (IZ) [7] | MIC [8] | inhibition zone (IZ) [9] | MIC [10] | inhibition zone (IZ) [11] | MIC [12] | MIC [13] | GI50 [14] | LC50 (concentration giving 50% net cell kill relative to time zero) [14] | TGI [14] | inhibition zone (IZ) [15] | inhibition zone (IZ) [16] | inhibition zone (IZ) [17] | MIC [18] | other results
N#Cc1ccc(Nc2nc(Oc3ccnc4ccccc34)nc(N3CCOCC3)n2)cc1C(F)(F)F | 100 µg/mL (≈ 203 µM) | <10 mm | 100 µg/mL (≈ 203 µM) | 100 µg/mL (≈ 203 µM) | 100 µg/mL (≈ 203 µM) | 14 mm | 13 mm | 100 µg/mL (≈ 203 µM) | 14 mm | 100 µg/mL (≈ 203 µM) | <10 mm | 100 µg/mL (≈ 203 µM) | 100 µg/mL (≈ 203 µM) | 68.3 µM | > 100 µM | > 100 µM | 13 mm | 13 mm | <10 mm | 100 µg/mL (≈ 203 µM) | inhibition zone (IZ) [19]: 16 mm; inhibition zone (IZ) [20]: 13 mm; inhibition zone (IZ) [21]: <10 mm; MIC [22]: 100 µg/mL (≈ 203 µM); MIC [23]: 100 µg/mL (≈ 203 µM); MIC [24]: 100 µg/mL (≈ 203 µM); inhibition zone (IZ) [25]: <10 mm
N#Cc1ccc(Nc2nc(Oc3ccnc4ccccc34)nc(N3CCN(c4ccccc4)CC3)n2)cc1C(F)(F)F | 100 µg/mL (≈ 176 µM) | <10 mm | 100 µg/mL (≈ 176 µM) | 100 µg/mL (≈ 176 µM) | 100 µg/mL (≈ 176 µM) | 14 mm | <10 mm | 100 µg/mL (≈ 176 µM) | <10 mm | 100 µg/mL (≈ 176 µM) | <10 mm | 100 µg/mL (≈ 176 µM) | 100 µg/mL (≈ 176 µM) | > 100 µM | > 100 µM | > 100 µM | <10 mm | <10 mm | <10 mm | 100 µg/mL (≈ 176 µM) | inhibition zone (IZ) [19]: 14 mm; inhibition zone (IZ) [20]: 13 mm; inhibition zone (IZ) [21]: <10 mm; MIC [22]: 100 µg/mL (≈ 176 µM); MIC [23]: 100 µg/mL (≈ 176 µM); MIC [24]: 100 µg/mL (≈ 176 µM); inhibition zone (IZ) [25]: <10 mm
